Test results: ChEMBL document CHEMBL1123758, “Thromboxane synthetase inhibitors and antihypertensive agents. 3. N-[(1H-imidazol-1-yl)alkyl]heteroaryl amides as potent enzyme inhibitors” (J Med Chem, 1987)
The source made the active and inactive calls.

Tests used:
Rattus norvegicus [1] = assay: Antihypertensive activity was measured in spontaneously hypertensive rats (SHR) at 100 mg/kg peroral dose (2 days); NA denotes inactive; type: functional, organism-based; set-up: dose 100 mg/kg
Method in brief: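 Male 16-week-old Okamoto SHR, mean arterial pressure about 170 mmHg. Dosed by gavage at 100 mg/kg (or less) as a suspension in 2% preboiled starch, with 0.9% NaCl loading at 25 mL/kg. A second identical dose without saline was given 24 h later. Mean arterial pressure was read at 28 h, using one to three rats. Active if ≤116 mmHg in one rat or a two-rat average ≤122 mmHg.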

[2] = target: T1, Thromboxane-A synthase (Rattus norvegicus) (UniProt P49430); settings: at 100 µM
T1 sequence (whole entry): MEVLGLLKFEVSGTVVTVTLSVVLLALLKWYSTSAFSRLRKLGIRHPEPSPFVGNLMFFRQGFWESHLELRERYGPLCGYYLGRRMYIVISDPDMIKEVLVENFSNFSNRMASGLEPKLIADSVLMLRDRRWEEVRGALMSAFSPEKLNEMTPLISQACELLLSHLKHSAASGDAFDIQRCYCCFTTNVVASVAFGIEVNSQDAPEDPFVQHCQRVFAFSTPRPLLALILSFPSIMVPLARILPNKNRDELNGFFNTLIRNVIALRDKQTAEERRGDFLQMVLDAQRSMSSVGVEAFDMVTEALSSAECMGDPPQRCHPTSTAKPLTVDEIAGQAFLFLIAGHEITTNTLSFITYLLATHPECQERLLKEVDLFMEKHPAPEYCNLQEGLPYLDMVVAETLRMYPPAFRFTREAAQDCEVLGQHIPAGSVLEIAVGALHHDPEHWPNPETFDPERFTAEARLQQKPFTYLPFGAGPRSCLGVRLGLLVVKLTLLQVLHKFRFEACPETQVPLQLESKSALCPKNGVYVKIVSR

Thromboxane-A synthase = target: T2, Thromboxane-A synthase (Rattus norvegicus, UniProt P49430); assay: Inhibition of thromboxane formation at a concentration of 10e -6 M.
T2 sequence (P49430 whole entry): T1 sequence (whole entry)

[3] = target: T1, Thromboxane-A synthase (Rattus norvegicus); assay: Inhibition of thromboxane formation at a concentration of 10e -4 M.
Method in brief: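 Washed SHR platelets in oxygenated Krebs phosphate buffer pH 7.4, (4.5-6.0) × 10^4 platelets/µL, with drug or vehicle, 10 min at 37 °C. Stopped on ice with citric acid. TXB2 in the supernatant was measured by direct RIA. Boiled-sample blanks were subtracted, then percent inhibition of TXB2 formation was calculated. Replicate number varies by entry.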

Rattus norvegicus [4] = assay: Antihypertensive activity was measured in spontaneously hypertensive rats (SHR) at 100 mg/kg peroral dose (2 days); active; type: functional, organism-based; set-up: dose 100 mg/kg
Method in brief: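 Male Okamoto SHR, 16 weeks old, mean arterial pressure about 170 mmHg. Compound suspended in 2% preboiled starch at 50 mg/mL and given by gavage at 100 mg/kg or less with 0.9% NaCl loading (25 mL/kg). An identical dose without saline followed 24 h later. Mean arterial pressure was read 28 h after the first dose in one to three rats. Active: one rat ≤116 mmHg, or mean of two ≤122 mmHg.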

Row | SMILES | inhibition [2] [%] | IC50 (Thromboxane-A synthase) [nM] | inhibition [3] [%] | Activity (Rattus norvegicus [1]) | Activity (Rattus norvegicus [4])
1 | O=C(NCCCCn1ccnc1)c1ccco1 | 87 | – | – | inactive | –
2 | O=C(NCCCCn1ccnc1)c1cccs1 | 95 | 3000 | – | – | –
3 | O=C(NCCn1ccnc1)c1ccco1 | 65 | – | – | – | –
4 | Cc1nccn1CCCNC(=O)c1cc2ccccc2n1C | 56 | – | – | inactive | –
5 | Cc1nccn1CCCNC(=O)c1ccc(Cl)nc1 | – | – | 44 | – | –
6 | CC(CCNC(=O)c1ccc(Cl)s1)n1ccnc1 (stereo unspecified) | 100 | 2000 | – | – | –
7 | O=C(NCCCCn1cncn1)c1ccco1 | 22 | – | – | inactive | –
8 | Cc1cn(CCCNC(=O)c2cc3ccccc3n2C)cn1 | 85 | – | – | inactive | –
9 | Cc1cn(CCCNC(=O)c2cc3ccccc3[nH]2)cn1 | 100 | – | – | inactive | –
10 | Cc1cn(CCCNC(=O)c2cc3cc(Cl)ccc3[nH]2)cn1 | 100 | – | – | inactive | –
11 | O=C(NCCCCCCCCn1ccnc1)c1ccc(Cl)s1 | – | 70 | 96 | – | –
12 | Cc1cn(CCCNC(=O)c2ccc(Cl)s2)cn1 | 95 | – | – | inactive | –
13 | Cc1cn(CCCNC(=O)c2ccc(Cl)nc2)cn1 | – | – | 86 | – | –
14 | O=C(NCCCCCCCCn1ccnc1)c1cc2cc(Cl)ccc2[nH]1 | – | 27 | 93 | – | –
15 | O=C(NCCCCn1cncn1)c1ccc(Cl)s1 | 83 | – | – | inactive | –
16 | CC(CNC(=O)c1cc2cc(Cl)ccc2[nH]1)Cn1ccnc1 (stereo unspecified) | 100 | – | – | – | –
17 | O=C(NCCCn1cncn1)c1cccs1 | 30 | – | – | inactive | –
18 | CC(CCNC(=O)c1cc2cc(Cl)ccc2[nH]1)n1ccnc1 (stereo unspecified) | 98 | 50 | – | – | –
19 | O=C(NCCCn1ccnc1)c1cccnc1 | 83 | – | – | inactive | –
20 | O=C(NCCCCCn1cncn1)c1ccc(Cl)s1 | 100 | – | – | inactive | –
21 | O=C(NCCCCn1ccnc1)c1cc2ccccc2[nH]1 | 100 | 40 | – | inactive | –
22 | Cc1nccn1CCCNC(=O)c1ccc(Cl)s1 | 78 | – | – | – | –
23 | CC(CCNC(=O)c1ccc(Cl)nc1)n1ccnc1 (stereo unspecified) | – | 3000 | 98 | – | –
24 | O=C(NCCCn1cncn1)c1cc2ccccc2o1 | 84 | – | – | inactive | –
25 | CC(CNC(=O)c1ccc(Cl)nc1)Cn1ccnc1 (stereo unspecified) | – | – | 98 | – | –
26 | O=C(NCCCn1cncn1)c1ccc(Cl)s1 | 64 | – | – | inactive | –
27 | O=C(NCCCn1ccnc1)c1ccc([N+](=O)[O-])o1 | 64 | – | – | – | Active
28 | O=C(NC/C=C/Cn1ccnc1)c1ccc(Cl)s1 | 100 | – | – | inactive | –
29 | O=C(NCCCn1cnc(-c2ccccc2)c1)c1ccc(Cl)s1 | 70 | – | – | inactive | –

More lines, main results first:

Row | inhibition [2] [%] | IC50 (Thromboxane-A synthase) [nM] | inhibition [3] [%] | SMILES | Activity (Rattus norvegicus [1]) | Activity (Rattus norvegicus [4])
30 | 97 | – | – | O=C(NCCCn1ccnc1)c1ccco1 | inactive | –
31 | 93 | – | – | O=C(NCCCn1ccnc1)c1cccs1 | inactive | –
32 | 89 | – | – | Cn1c(C(=O)NCCCn2ccnc2)cc2ccccc21 | inactive | –
33 | 82 | – | – | O=C(NCCCn1ccnc1)c1ccc(Br)o1 | inactive | –
34 | 91 | – | – | O=C(NCCCCn1ccnc1)c1sc2ccccc2c1Cl | inactive | –
35 | 100 | 400 | – | O=C(NCCCn1ccnc1)c1cc(Br)c(Br)s1 | inactive | –
36 | 100 | 7 | – | O=C(NCCCCCn1ccnc1)c1cc2cc(Cl)ccc2[nH]1 | – | –
37 | 99 | 200 | – | O=C(NCCCCn1ccnc1)c1ccc(Cl)s1 | – | –
38 | 94 | – | – | O=C(NCCCn1ccnc1)c1cc2ccccc2[nH]1 | – | –
39 | 96 | – | – | Cc1ccc2c(Cl)c(C(=O)NCCCn3ccnc3)sc2c1 | inactive | –
40 | 96 | – | – | COc1ccc2[nH]c(C(=O)NCCCn3ccnc3)cc2c1 | inactive | –
41 | 100 | 200 | – | O=C(NCCCCCn1ccnc1)c1ccc(Cl)s1 | inactive | –
42 | – | – | 87 | O=C(NCCCn1ccnc1)c1ccc(Cl)nc1 | – | –
43 | 100 | 100 | – | O=C(NCCCn1ccnc1)c1cc2cc(Cl)ccc2s1 | inactive | –
44 | 96 | – | – | O=C(NCCCn1ccnc1)c1sc2cc(F)ccc2c1Cl | inactive | –
45 | 97 | 300 | – | O=C(NCCCn1ccnc1)c1cc2ccccc2o1 | inactive | –
46 | – | 3000 | 100 | O=C(NCCCCCn1ccnc1)c1ccc(Cl)nc1 | – | –
47 | 70 | – | – | O=C(NCCn1ccnc1)c1sc2ccccc2c1Cl | – | –
48 | 96 | 1300 | – | Cc1ccc(C(=O)NCCCn2ccnc2)s1 | inactive | –
49 | 100 | 300 | – | O=C(NCCCn1ccnc1)c1sc2ccccc2c1Cl | – | –
50 | 95 | 600 | – | O=C(NCCCn1ccnc1)c1ccc(Cl)s1 | – | –
51 | 100 | 200 | – | O=C(NCCCCCCn1ccnc1)c1ccc(Cl)s1 | inactive | –
52 | 95 | – | – | O=C(NCCCn1ccnc1)c1cc2cc(Cl)ccc2[nH]1 | inactive | –
53 | 100 | – | – | O=C(NCCCCn1ccnc1)c1cc2cc(Cl)ccc2[nH]1 | – | –
54 | – | 8000 | 94 | O=C(NCCCCn1ccnc1)c1ccc(Cl)nc1 | – | –
55 | – | – | 64 | O=C(NCCCn1ccnc1)c1cccnc1Cl | – | –
